Bioassay records as filed in PubChem.
In the library only some 1.8% were active in any assay of this set; here they are far more common.
DAGLB inhibitor – blocks human DAGLB lipase activity; Q8NCG7; HEK293T DAGLB membrane lysate, EnzChek fluorogenic substrate; inhibition, % at 5.17 µM; hit rate 0.059% among 340,000; in the data active means inhibition above about 34%;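 further: 0% = enzyme with vehicle and 100% = wells lacking enzyme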
Target sequence (Q8NCG7 whole entry, looked up): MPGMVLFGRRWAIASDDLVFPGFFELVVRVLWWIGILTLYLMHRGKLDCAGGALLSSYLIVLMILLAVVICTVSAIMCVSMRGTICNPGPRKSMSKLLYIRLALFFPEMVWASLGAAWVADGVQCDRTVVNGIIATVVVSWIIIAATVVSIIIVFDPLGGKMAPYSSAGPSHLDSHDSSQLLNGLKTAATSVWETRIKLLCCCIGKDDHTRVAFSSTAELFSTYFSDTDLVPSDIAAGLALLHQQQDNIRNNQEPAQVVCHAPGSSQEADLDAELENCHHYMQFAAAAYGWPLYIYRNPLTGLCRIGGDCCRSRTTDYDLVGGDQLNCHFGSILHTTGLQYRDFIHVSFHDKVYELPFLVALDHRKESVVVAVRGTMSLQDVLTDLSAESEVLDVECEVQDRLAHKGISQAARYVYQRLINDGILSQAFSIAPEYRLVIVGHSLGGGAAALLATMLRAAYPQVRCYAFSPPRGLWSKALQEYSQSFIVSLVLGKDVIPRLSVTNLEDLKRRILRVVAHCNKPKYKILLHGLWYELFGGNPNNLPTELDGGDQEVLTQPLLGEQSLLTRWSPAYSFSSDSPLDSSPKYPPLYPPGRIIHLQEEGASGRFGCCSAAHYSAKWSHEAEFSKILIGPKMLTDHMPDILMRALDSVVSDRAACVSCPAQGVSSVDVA
beta cell repl – MIN6 beta-cell proliferation induction. MIN6 cells proliferation, ATPlite luminescence, 48 h; cells starved in 0.2% serum; 100% = growth in 10% serum. hit rate 0.29% among 330,000. proliferation, % at 10 µM. AID 2380;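 active means compounds whose signal lies at least 3.5 SD above the mean of all wells on their plate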;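 further: 0% = DMSO-treated cells in low-serum medium and 100% = 10% serum control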
MsrA act – activators of bovine methionine sulfoxide reductase A. AID 602163. activation, % at 10.6 µM. hit rate 0.3% among 360,000. purified bovine MsrA, absorbance read-out; in the data active means activation above about 7.5%;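 further: 0% = vehicle and 100% = reference activator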
SKN-1 block – inhibitors of C. elegans SKN-1. C. elegans VP596 Pgst-4::GFP/RFP ratio, acrylamide-induced, 24 h. inhibition, % at 21.8 µM. hit rate 0.49% among 360,000. AID 624304;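 active means interference check ratio from 0.5 to 1.5 plus GFP to RFP signal ratio inhibition reaching or exceeding a fixed threshold, cut at about 30% in these data, passing the limit was not always enough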
MsrA inh – inhibitors of bovine MsrA; inhibition, % at 15.5 µM; purified bovine MsrA, absorbance read-out; hit rate 0.75% among 360,000;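 further: 0% = vehicle wells with enzyme and 100% = reference inhibitor wells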
MT1-MMP act inh – inhibitors of human MT1-MMP activation; hit rate 0.061% among 360,000; HT1080 RFP-PRO-GFP cells, GFP/RFP ratio fluorescence, overnight; percent of plate control window, DMSO zero; P50281; GFP/RFP ratio change, % at 20 µM; AID 651647;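 active means GFP/RFP ratio change of at least 30% with cell ATP level not reduced by more than half and red fluorescence within 50% of control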
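Compound: 20 µM single dose, 1% DMSO / System: HT1080 RFP-PRO-GFP cells / Controls: DMSO and RFP-L50D-GFP cell wells / Read-out basis: GFP/RFP fluorescence ratio / Schedule: overnight compound exposure at 37 °C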
MsrA conf – confirmation of bovine MsrA inhibitors. shares compounds with MsrA inh. inhibition, % at 15.5 µM. hit rate 41% among 2,300. purified bovine MsrA, absorbance read-out;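 further: coupled to thioredoxin reductase with NADPH and selenocystamine and DMSO as substrate; 0% = vehicle only and 100% = full effect of reference inhibitor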
Starred values were filed as active, the others as inactive; nt = no result given. Unless noted, no stated cut-off is given here; in the data, active means inhibition above about 4.5%; inactive means the rest.

SMILES	DAGLB inhibitor	beta cell repl	MsrA act	SKN-1 block	MsrA inh	MT1-MMP act inh	MsrA conf
COc1ccc(/C=N/NC(=O)c2cccc(NC(=O)c3ccccc3Cl)c2)c(OC)c1	-3	1	-15	14	5.3*	2	2
C/C(=N\Nc1ccc([N+](=O)[O-])cc1[N+](=O)[O-])C(C)C(C)C (stereo not drawn)	-7	-5	-4	17	16*	20	14*
O=C(NCC(c1ccco1)N1CCCCC1)c1ccc([N+](=O)[O-])s1 (stereo not drawn)	nt	-7	-1	-6	6.0*	3	4
COc1ccc(C(=O)N/N=C/c2ccc(SC)cc2)cc1	1	0	-6	2	5.2*	6	5.9*
COc1ccc(/C=N/Nc2nc(N)cc(Cl)n2)cc1OC	2	-2	-3	6	5.8*	-1	3
O=C1COc2cc(ccc2[N+](=O)[O-])Oc2ccc(cc2Cl)C(=O)CCCCO1	3	5	-6	7	5.2*	-5	5.1*
CN(C)c1cccc(NC2=CC(=[N+]3CCOCC3)CC(C)(C)C2)c1	2	-1	-6	23	4.8*	-6	5.2*
C=CCN1C(C(=O)OCC)CSCCS1(=O)=O (stereo not drawn)	nt	nt	nt	nt	-1	nt	nt
COc1ccc(C)cc1NC(=O)CSc1nc2ccccc2nc1N1CC(C)OC(C)C1 (stereo not drawn)	-16	-6	1	0	1	-13	nt
CCN(CC)S(=O)(=O)c1ccc(N/N=C/c2ccc(O)cc2)nc1	2	1	-4	-1	5.7*	1	4.9*
Cc1cc(-c2nc3ncccc3o2)ccc1N	-1	3	-5	0	6.5*	4	6.6*
CN(C)c1ccc(N=Nc2ccccc2Br)cc1	26	-6	-1	18	1	7	nt
CCOc1ccc(NC(=O)CN2C(=O)c3cccc4cccc2c34)cc1	nt	nt	nt	nt	0	nt	nt
CCc1cccc(N=c2c([N+](=O)[O-])nn(-c3ccc(Cl)cc3)n2O)c1	14	-6	-3	12	5.4*	2	5.3*
CCc1ccc(N/C(SC)=C(/C#N)C(N)=O)cc1	2	-2	-3	20	nt	0	nt
COC(=O)c1ccc(CN2CCN(C3CCCC3)C(CCO)C2)cc1 (stereo not drawn)	1	0	-3	6	2	4	nt
O=C(NN=Cc1cc(Br)c(O)c(Br)c1)c1ccccc1NS(=O)(=O)c1cccs1	28	-5	-7	-1	6.1*	6	4
CC(=O)c1ccc2noc(-c3ccccc3)c2c1	1	-4	-2	7	2	-7	nt
CCOC(=O)c1cccc(S(=O)(=O)N(CCO)Cc2cc3cc(OC)c(OC)cc3[nH]c2=O)c1	2	-3	-6	3	5.1*	7	2
COc1ccc(/C=N/N2C(=O)C3C4C=CC(C4)C3C2=O)cc1[N+](=O)[O-] (stereo not drawn)	0	-1	-11	-5	8.4*	0	8.2*
CCN1C(=O)[C@H]2[C@@H](c3ccc(-c4ccc(F)cc4)cc3)N[C@@](CC(C)C)(C(=O)OC)[C@H]2C1=O	-2	-8	-1	10	1	-3	nt
Cc1cc(Nc2cccc(Br)c2)cc(=O)n1-c1cccc(Br)c1	nt	nt	nt	nt	0	nt	nt
O=C(O)CCCNC(=O)/C(=C\C=C\c1ccccc1)NC(=O)c1ccccc1Cl	2	-2	1	2	5.8*	1	3
COc1ccc(N(C(=O)c2ccco2)C(C(=O)NC2CCCC2)c2cccs2)cc1OC (stereo not drawn)	-3	-2	-2	9	1	nt	nt
CN1/C(=C/C=N/n2cnnc2)C(C)(C)c2ccccc21	0	-4	-6	27	4.8*	11	4
SMILES	DAGLB inhibitor	beta cell repl	MsrA act	SKN-1 block	MsrA inh	MT1-MMP act inh	MsrA conf
Cc1[nH]c2ccccc2c1/C=N\NC(=O)c1ccco1	-3	6	-10	3	6.6*	3	5.3*
CC(=O)Oc1cc(C)cc2oc(=O)cc(-c3ccccc3)c12	0	-3	1	0	9.1*	2	1
CCOC(=O)C1=C(COC(=O)/C=C/c2ccc(Cl)cc2)NC(=O)NC1C (stereo not drawn)	0	0	-4	2	1	5	nt
O=C(C(=O)N1CCC(CNS(=O)(=O)c2ccccc2OC(F)(F)F)CC1)c1cc2ccccc2o1	nt	nt	nt	nt	1	nt	nt
O=C(O)c1ccc(N/N=C/c2ccc(F)c(F)c2)cc1	5	0	-5	10	7.9*	3	5.9*
O=C(O)c1ccc(N/N=C/c2c[nH]c3ccccc23)cc1	-6	-3	-5	1	5.6*	1	6.1*
COc1cc(OC)c(/C=N/NC(=O)c2ccncc2)cc1Br	nt	-2	-4	-8	5.2*	-1	4
COC(=O)C1=C(C)NC(=O)/C1=C\c1cccs1	1	-2	-5	-11	2	0	nt
O=C(O)c1ccc(Cn2ccc3ccccc32)o1	2	-3	0	10	0	-5	nt
CN(C)c1ccc(/C=N/NC(=O)Cn2nnc3ccccc32)cc1	7	-3	-6	5	5.1*	0	4.7*
Cc1ccc(C2(c3noc(CN4CCC(C(=O)N5CCOCC5)CC4)n3)CCCC2)cc1	3	2	-1	0	4.7*	-1	0
CCN(CC)c1ccc(O)c(C=Nc2ccc(C)c(C)c2)c1	0	-1	-5	7	4	0	nt
CCc1ccc(NC(=O)C(C)OC(=O)C2CCN(c3ccc(C(F)(F)F)cn3)CC2)cc1 (stereo not drawn)	-4	-4	-1	-4	0	4	nt
Oc1oc(-c2ccccc2)nc1/C=N/c1ccccn1	-2	-2	-16	0	2	6	nt
CCCOc1ccc(/C=C2\SC(=S)N(CC3CCCO3)C2=O)cc1 (stereo not drawn)	-8	-1	-1	8	0	4	nt
COc1ccc(/C=C/C(=O)NC(=S)Nc2ccc(S(=O)(=O)Nc3nccnc3OC)cc2)cc1	11	0	-8	-4	5.2*	-2	6.0*
O=C(Nc1cc(Cl)ccc1N1CCOCC1)c1ccc(Br)o1	-1	-1	-3	-5	1	-4	nt
COC(=O)CSC1=C(C#N)C(=O)NC(c2ccccc2)S1 (stereo not drawn)	-1	-5	-19	3	6.1*	-3	4.8*
COC(=O)c1cccc(-n2c(C)cc(/C=C3\SC(=O)NC3=O)c2C)c1	5	nt	-2	3	3	2	nt
CCn1c(C)nc2cc(C(=O)N/N=C/c3ccc(O)cc3)ccc21	1	-3	-2	3	5.0*	12	4
Cc1cc(C(=O)O)ccc1-n1c(C)cc(/C=C2\SC(=O)NC2=O)c1C	3	0	-3	0	5.7*	6	3
CCCCCCCNC(=O)C1(CC2CC(c3ccc(Cl)cc3)=NO2)CCN(C(=O)c2cc(OCC)c(OCC)c(OCC)c2)CC1 (stereo not drawn)	-10	-7	0	4	0	-4	nt
CC(=O)Nc1ccc(NC(=O)N(c2ccccc2)c2ccccc2)cc1	0	-1	-6	-21	-1	-1	nt
